Values after ≈ are worked out from the molar mass of the structure shown. Values joined by “and” are separate entries in the source; they are usually repeats but may differ in a detail not shown here. Equal values may be shown once.
Columns and labels:
Bacillus cereus = assay: Antimicrobial activity on Bacillus cereus; format: functional
[1] = tested on: DNA topoisomerase I (Bos taurus); assay: Inhibitory activity towards Topoisomerase 1 from calf thymus.
B16 [2] = assay: Antiproliferative activity against B16 mouse melanoma cells; format: functional, cell-based
Outline: (§1)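 B16 mouse melanoma cells (EMEM, 10% FCS, 37 °C, 5% CO2) plated at 200 cells/dish, adhered 20 h, then exposed 24 h to increasing drug concentrations. Drug medium removed, PBS wash, 12 days regrowth in fresh medium.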

P388 = assay: Antiproliferative activity against P388 Murine Leukemia cells; format: functional, cell-based; settings: Mus musculus
[3] = target: Protein kinase C alpha type (Homo sapiens, UniProt P17252); assay: Inhibition of Protein Kinase C(PKC)
Outline: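 Procedure a: PKC (0.5 μg/mL) with histone IIIs (2.4 mg/mL), 10 μM ATP plus [γ32P]ATP, 10 mM MgCl2, 0.1 mM CaCl2, phosphatidylserine and diacylglycerol (10 mg/mL each), 50 mM Tris pH 7.5, at 30 °C for 12 min. TCA precipitation, histone-bound 32P counted by scintillation; triplicate.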

[4] = tested on: DNA topoisomerase II (Bos taurus); assay: Inhibitory activity towards Topoisomerase 2 from calf thymus
[5] = Inhibition of Protein Kinase A (PKA).
Outline: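 PKA (1 μg/mL) phosphorylating histone IIa (1 mg/mL) with 10 μM ATP plus [γ32P]ATP, 5 mM MgCl2, 50 mM Tris pH 7.0, at 30 °C for 12 min. Stopped with 12% TCA with BSA carrier, reprecipitated. 32P incorporated into histone counted by scintillation; triplicate.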

Mus musculus [6] = assay: In vivo efficacy study on mice with P388 Leukemia Cells determined after administration of 16 mg/kg/day dosage; format: functional
Outline: (§2)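 Male B6D2F1 mice injected intraperitoneally with 1×10^6 P388 leukemia cells on day 0 (line kept by weekly intraperitoneal passage in male DBA/2 mice). Drug given intraperitoneally on days 1, 5 and 9. Controls received DMSO–olive oil solvent. Six mice per treated group, 12 controls. Median survival time compared with controls, reported as oncostatic index T/C × 100.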

Mus musculus [7] = assay: In vivo efficacy study on mice with P388 Leukemia Cells determined after administration of 64 mg/kg/day dosage; format: functional; outline: as §2
Mus musculus [8] = assay: In vivo efficacy study on mice with B16 Melanoma cells determined after administration of 2 mg/kg/day dosage; format: functional, Melanoma cell
Outline: (§3)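 Male B6D2F1 mice given 0.5 × 10⁶ B16 melanoma cells subcutaneously on the dorsum on day 0 (cells maintained in MEM culture). Drug given intraperitoneally on days 1, 5 and 9. Controls received DMSO–olive oil solvent. Six mice per treated group, 12 controls. Median survival time compared with controls, reported as oncostatic index T/C × 100.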

Mus musculus [9] = assay: Antitumor activity against mice with B16 melanoma was assessed from the ratio of median survival time of treated animals (T) to controls animals, at 16 mg/Kg; format: functional; outline: as §3
Mus musculus [10] = assay: Antitumor activity against mice with B16 melanoma was assessed from the ratio of median survival time of treated animals (T) to controls animals, at 2 mg/Kg; format: functional; outline: as §3
Mus musculus [11] = assay: In vivo efficacy study on mice with P388 Leukemia Cells determined after administration of 2 mg/kg/day dosage; format: functional; outline: as §2
Mus musculus [12] = assay: Antitumor activity against mice with B16 melanoma was assessed from the ratio of median survival time of treated animals (T) to controls animals, at 64 mg/Kg; format: functional; outline: as §3
Mus musculus [13] = assay: In vivo efficacy study on mice with B16 Melanoma cells determined after administration of 64 mg/kg/day dosage; format: functional, Melanoma cell; outline: as §3
Mus musculus [14] = assay: In vivo efficacy study on mice with B16 Melanoma cells determined after administration of 16 mg/kg/day dosage; format: functional, Melanoma cell; outline: as §3
Mus musculus [15] = assay: Antitumor activity against mice with P388 leukemia cell was assessed from the ratio of median survival time of treated animals (T) to controls animals, at 16 mg/Kg; format: functional; outline: as §2
Mus musculus [16] = assay: Antitumor activity against mice with P388 leukemia cell was assessed from the ratio of median survival time of treated animals (T) to controls animals, at 64 mg/Kg; format: functional; outline: as §2
Mus musculus [17] = assay: Antitumor activity against mice with P388 leukemia cell was assessed from the ratio of median survival time of treated animals (T) to controls animals, at 2 mg/Kg; format: functional; outline: as §2
B16 [18] = assay: Compound was evaluated for antiproliferative activity against B16 mouse melanoma cells *= Partially precipitated in DMSO; format: functional, cell-based; outline: as §1
Mus musculus [19] = assay: In vivo efficacy study on mice with B16 Melanoma Cells determined after administration of 64 mg/kg/day dosage; format: functional; outline: as §3

Row | SMILES | MIC (Bacillus cereus) [µg/mL] | MIC [1] [µg/mL] | IC50 (B16 [2]) [µM] | IC50 (P388) [µM] | IC50 [3] [µM] | MIC [4] [µg/mL] | IC50 [5] [µM] | other results
1 | O=C1c2c(c3c4ccccc4[nH]c3c3[nH]c4ccccc4c23)C(=O)N1CCO | > 50 | > 10 | > 150 | 7 | > 100 | > 10 | – | –
2 | O=CNN1C(=O)c2c(c3c4cccc(Cl)c4[nH]c3c3[nH]c4c(Cl)cccc4c23)C1=O | > 50 | – | – | > 10 | > 100 | – | – | –
3 | COC1C(CO)OC(n2c3c(Cl)cccc3c3c4c(c5c6cccc(Cl)c6[nH]c5c32)C(=O)N(N)C4=O)C(O)C1O (configuration not stated) | 0.8 (≈ 1.37 µM) | 0.1 (≈ 0.171 µM) | 0.3 | 0.1 | > 100 | > 10 | – | –
4 | O=C1NC(O)c2c1c1c3cccc(Cl)c3[nH]c1c1[nH]c3c(Cl)cccc3c21 (configuration not stated) | > 50 | > 10 | 8.4 | 9 | > 100 | > 10 | > 100 | –
5 | COC1C(CO)OC(n2c3ccccc3c3c4c(c5c6ccccc6[nH]c5c32)C(=O)N(O)C4=O)C(O)C1O (configuration not stated) | 25 (≈ 48.3 µM) | 0.1 (≈ 0.193 µM) | 5.8 | 3 | 40 | > 10 | – | –
6 | CO[C@H]1[C@H](O)[C@@H](O)[C@H](n2c3ccccc3c3c4c(c5c6ccccc6[nH]c5c32)C(=O)NC4=O)O[C@@H]1CO | > 50 | 1 (≈ 1.99 µM) | 17.5 | 3.5 | > 100 | > 10 | > 100 | –
7 | COC1C(CO)OC(n2c3ccccc3c3c4c(c5c6ccccc6[nH]c5c32)C(=O)N(N)C4=O)C(O)C1O (configuration not stated) | 50 (≈ 96.8 µM) | 0.1 (≈ 0.194 µM) | 4.1 | 0.3 | > 100 | > 10 | – | –
8 | O=C1NCc2c1c1c3ccccc3[nH]c1c1[nH]c3ccccc3c21 [STAUROSPORINONE] | > 50 | – | 4.8 | 4 | – | – | 25.7 | Mean survival in days (Mus musculus [6]): 11; Mean survival in days (Mus musculus [7]): 11.5; Mean survival in days (Mus musculus [8]): 23; T/C x100 (Mus musculus [9]): 122; T/C x100 (Mus musculus [10]): 94; Mean survival in days (Mus musculus [11]): 11; T/C x100 (Mus musculus [12]): 106; Mean survival in days (Mus musculus [13]): 26; Mean survival in days (Mus musculus [14]): 30; T/C x100 (Mus musculus [15]): 100; T/C x100 (Mus musculus [16]): 104; T/C x100 (Mus musculus [17]): 100
9 | O=C1NC(=O)c2c1c1c3ccccc3[nH]c1c1[nH]c3ccccc3c21 [STAUROSPORINE AGLYCON] | > 50 | – | > 100 | 4 | – | – | 60 | –
10 | CO[C@H]1[C@H](O)[C@@H](O)[C@H](n2c3c(Cl)cccc3c3c4c(c5c6cccc(Cl)c6[nH]c5c32)C(=O)NC4=O)O[C@@H]1CO [REBECCAMYCIN] | 6.25 (≈ 11 µM) | – | 0.48 | 0.3 | – | – | > 100 | Mean survival in days (Mus musculus [6]): 16.5; Mean survival in days (Mus musculus [7]): 18; Mean survival in days (Mus musculus [8]): 30.5; T/C x100 (Mus musculus [9]): 112; T/C x100 (Mus musculus [10]): 124; Mean survival in days (Mus musculus [11]): 15; T/C x100 (Mus musculus [12]): 106; Mean survival in days (Mus musculus [14]): 27.5 and 26; T/C x100 (Mus musculus [15]): 150; T/C x100 (Mus musculus [16]): 164; T/C x100 (Mus musculus [17]): 136
11 | NN1C(=O)c2c(c3c4ccccc4[nH]c3c3[nH]c4ccccc4c23)C1=O | > 50 | – | > 250 | > 10 | 43.5 | – | 44.6 | –
12 | O=C1NCc2c1c1c3cccc(Cl)c3[nH]c1c1[nH]c3c(Cl)cccc3c21 | 6.25 (≈ 16.4 µM) | > 10 | – | 3.5 | > 100 | > 10 | > 100 | –
13 | COC1C(CO)OC(n2c3c(Cl)cccc3c3c4c(c5c6cccc(Cl)c6[nH]c5c32)C(=O)N(NC=O)C4=O)C(O)C1O (configuration not stated) | 3.1 (≈ 5.05 µM) | 1 (≈ 1.63 µM) | – | 0.3 | > 100 | > 10 | – | –
14 | COC1C(CO)OC(n2c3c(Cl)cccc3c3c4c(c5c6cccc(Cl)c6[nH]c5c32)C(=O)N(O)C4=O)C(O)C1O (configuration not stated) | 3.1 (≈ 5.29 µM) | 0.3 (≈ 0.512 µM) | 0.7 | 0.5 | 68 | > 10 | – | –
15 | COC1C(CO)OC(n2c3ccccc3c3c4c(c5c6ccccc6[nH]c5c32)C(=O)N(NC=O)C4=O)C(O)C1O (configuration not stated) | 25 (≈ 45.9 µM) | 0.1 (≈ 0.184 µM) | – | 0.3 | > 100 | > 10 | – | –
16 | O=CNN1C(=O)c2c(c3c4ccccc4[nH]c3c3[nH]c4ccccc4c23)C1=O | 50 (≈ 136 µM) | 1 (≈ 2.71 µM) | > 100 | 3.5 | > 100 | > 10 | – | –
17 | NN1C(=O)c2c(c3c4cccc(Cl)c4[nH]c3c3[nH]c4c(Cl)cccc4c23)C1=O | – | > 10 | 17 | > 10 | > 100 | > 10 | – | –
18 | NNC(=O)NN1C(=O)c2c(c3c4ccccc4[nH]c3c3[nH]c4ccccc4c23)C1=O | 50 (≈ 126 µM) | – | – | > 10 | 78 | – | – | IC50 (B16 [18]): 75 µM
19 | O=C1NC(=O)c2c1c1c3cccc(Cl)c3[nH]c1c1[nH]c3c(Cl)cccc3c21 | > 50 | – | 24 | > 10 | > 100 | – | > 100 | –
20 | COC1C(CO)OC(n2c3c(Cl)cccc3c3c4c(c5c6cccc(Cl)c6[nH]c5c32)CNC4=O)C(O)C1O (configuration not stated) | 3.1 (≈ 5.57 µM) | 1 (≈ 1.8 µM) | > 125 | 3 | 28.8 | > 10 | > 100 | –
21 | O=C1NC(O)c2c1c1c3ccccc3[nH]c1c1[nH]c3ccccc3c21 (configuration not stated) | 6.25 (≈ 19.1 µM) | – | – | 0.3 | – | – | 34 | –
22 | COC1C(CO)OC(n2c3ccccc3c3c4c(c5c6ccccc6[nH]c5c32)CNC4=O)C(O)C1O (configuration not stated) | 12.5 (≈ 25.6 µM) | 0.01 (≈ 0.0205 µM) | – | 3 | 3.7 | > 10 | – | –
23 | O=C1c2c(c3c4ccccc4[nH]c3c3[nH]c4ccccc4c23)C(=O)N1O | > 50 | > 10 | 4.6 | > 10 | 79.2 | > 10 | 41.5 | Mean survival in days (Mus musculus [6]): 11; Mean survival in days (Mus musculus [7]): 11; Mean survival in days (Mus musculus [8]): 27.5; T/C x100 (Mus musculus [9]): 128; T/C x100 (Mus musculus [10]): 112; Mean survival in days (Mus musculus [11]): 11.5; T/C x100 (Mus musculus [12]): 112; Mean survival in days (Mus musculus [14]): 31.5; T/C x100 (Mus musculus [15]): 100; T/C x100 (Mus musculus [16]): 100; Mean survival in days (Mus musculus [19]): 27.5; T/C x100 (Mus musculus [17]): 104

From ChEMBL document CHEMBL1129573, “Structure-activity relationships in a series of substituted indolocarbazoles: topoisomerase I and protein kinase C inhibition and antitumoral and antimicrobial properties” (J Med Chem, 1996)
